Source: PubChem (several laboratories)
M1 agonist – M1 muscarinic receptor agonism; B-score at 10 µM; CHO-M1 cells, Fluo-4 calcium fluorescence, agonist mode; hits give high values; AID 626; 64,000 compounds, 3% hits;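 active means fluorescence rise, raw or as B-score row- and column-corrected plate score, outside the 99.7% band of its plate's samples, either direction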
S1P1 ag-PAM – S1P1 (human) agonism or agonism potentiation; P21453; S1P1 CRE-bla cells, forskolin, beta-lactamase FRET, potentiator mode; S1P1 agonist co-added at EC20, 2 nM; 100% = saturating reference agonist, 0% = basal; activation, % at 9.5 µM; 56,000 compounds, 0.57% hits;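 active means activation above a cutoff set at the mean activation of all tested compounds plus 3 SD, cut at about 54% in these data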;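 further: forskolin at 4 µM as EC80 and the EC20 agonist is SEW2871; 100% = SEW2871 at its EC100 plus forskolin at EC80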
D1 mod – allosterically modulates the human D1 dopamine receptor; P21728; HEK293 D1, CRE-luciferase, dopamine EC30 potentiation; actives deviate in either direction; B-score at 10 µM; 58,000 compounds, 5.9% hits;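 active means luminescence count or its row- and column-corrected plate score outside the 99.7% band of the plate's sample wells, on either side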
S1P3 ag – agonists of human S1P3 receptor; activation, % at 4.5 µM; Q99500; 60,000 compounds, 0.1% hits; S1P3 NFAT-BLA reporter cells, agonism, FRET ratio; relative to 1 µM S1P, basal subtracted;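 active means activation above the screen-wide mean plus 3 SD, cut at about 4.5% in these data, passing the limit was not always enough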
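material = human S1P3 NFAT-BLA reporter CHO cells | schedule = 4 h compound at 37 °C, 2 h substrate at RT | measured by = fluorescent BLA substrate, ex 405 nm, em 460/535 nm ratio | controls = 1 µM S1P reference | replication = primary once, confirmation triplicate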
M1 antag – M1 muscarinic receptor (rat) antagonism | B-score at 10 µM | CHO-M1 cells, Fluo-4 calcium, ACh EC80 antagonist mode; hits give low values | 64,000 compounds, 3.4% hits | P08482;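 active means calcium fluorescence response, raw or row-and-column corrected B-score, differing from the plate sample mean either way at a set confidence level, mostly lower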
Target sequence (P08482 whole entry, looked up): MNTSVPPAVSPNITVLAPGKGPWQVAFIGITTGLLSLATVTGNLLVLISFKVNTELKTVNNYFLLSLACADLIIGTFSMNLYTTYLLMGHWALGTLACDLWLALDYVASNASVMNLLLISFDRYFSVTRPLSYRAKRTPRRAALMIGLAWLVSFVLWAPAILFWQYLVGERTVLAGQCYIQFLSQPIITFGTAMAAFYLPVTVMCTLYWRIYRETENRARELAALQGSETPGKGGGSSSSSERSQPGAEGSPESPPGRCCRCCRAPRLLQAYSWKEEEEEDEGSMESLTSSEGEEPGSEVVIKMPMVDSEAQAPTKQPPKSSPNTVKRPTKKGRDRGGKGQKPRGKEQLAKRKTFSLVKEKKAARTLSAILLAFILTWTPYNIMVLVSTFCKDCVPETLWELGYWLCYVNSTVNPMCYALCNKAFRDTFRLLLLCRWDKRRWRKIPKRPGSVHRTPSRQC
D1 mod confirm – confirmation of human D1 dopamine receptor allosteric modulators; shares compounds with D1 mod; 2,200 compounds, 88% hits; HEK293 D1 CRE-luciferase, dopamine EC30 potentiation; hits give high values; luminescence at 10 µM;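 active means luminescence in either of two replicates above the same-plate mean plus 3 SD of the low-dose dopamine control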
D1 no dopamine – D1 (human) signaling in absence of dopamine; AID 646; shares compounds with D1 mod; HEK293 D1 CRE-luciferase, luminescence, no dopamine; hits give high values; luminescence at 10 µM; 1,900 compounds, 0.8% hits; in the data active means luminescence above about 3900
Isoprot counter – alters isoproterenol CRE-luciferase response in HEK293 cells. shares compounds with D1 mod. HEK293 D1 CRE-luciferase, isoproterenol EC30 counter-screen; hits give high values. luminescence at 10 µM. 2,200 compounds, 63% hits. AID 647;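 active means luminescence in either replicate above plate mean of wells with a partly effective reference agonist dose plus 3 SD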;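 further: isoproterenol raises cAMP through native beta-adrenoceptor Gs so signal bypasses D1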
Starred values were filed as active, the others as inactive; / = not tested or not shown. This is a sample that favours compounds with a hit; in the whole collection about 11% have one here.

SMILES	M1 agonist	S1P1 ag-PAM	D1 mod	S1P3 ag	M1 antag	D1 mod confirm	D1 no dopamine	Isoprot counter
Cc1nc2scc(-c3ccccc3)c2c(=O)n1N	-0.17	-6	/	-1	0.14	/	/	/
C=C(C)Cn1c(SCCCO)nc2c1c(=O)[nH]c(=O)n2C	-0.47	-9	3.3	0	-0.72	/	/	/
COc1ccc(-n2c(SCCC#N)nnc2-c2cc(Cl)ccc2OC)cc1Cl	0.1	6	1.9	0	-0.012	/	/	/
CN(Cc1ccccc1)c1nc2c(c(=O)[nH]c(=O)n2C)n1CCCc1ccccc1	1.1	-51	5.1*	0	-1.3	12224*	1632	4092*
CCN=C1SC(CC(=O)Nc2ccccc2OCC)C(=O)N1CC (centres undefined)	0.19	-5	2.7*	-1	-0.69	9772*	1564	3300
Nc1nc(N2CCN(C/C=C/c3ccccc3)CC2)nc2ccccc12	-1.2	-6	-2.6	0	-1.8	/	/	/
COc1cc2c(cc1OC)-c1cc(OCc3cccnc3)nc(=O)n1CC2	0.15	-19	19*	0	-2.4	25704*	2128	9096*
CC(C)Sc1nc2c(c(=O)n1C)SC(C)C2 (centres undefined)	0.34	-12	3.4*	-1	-0.089	8852*	1524	2736
CC(C)(C)n1nnnc1CN1C2CCC1CC(NC(=O)Nc1ccccc1)C2 (centres undefined)	0.019	5	4.8*	0	1.4	5228	/	2460
CCNc1nc(NC(C)C)nc(N(C#N)CCOc2ccc(Cl)cc2Cl)n1	-0.66	-4	3.2*	0	-0.45	11108*	1056	3116*
Cc1cc(C)n(CCCNCC(O)c2ccccc2)n1 (centres undefined)	0.064	5	-0.09	1	0.82	/	/	/
COc1c2c(nc3occc13)C(CCC(C)(C)O)(OC)C(O)CC2 (centres undefined)	0.045	-6	0.21	2	-0.82	/	/	/
c1ccc2c(c1)OCC(c1nnc3sc(-c4ccc5c(c4)OCO5)nn13)O2 (centres undefined)	1.3	-20	0.75	0	-0.0025	/	/	/
O=C(C1CCCO1)N1CCC(O)(c2ccccc2)CC1 (centres undefined)	0.9	-3	0.37	0	-0.34	/	/	/
COc1ccc(-c2nn3c(-c4ccc(F)cc4)nnc3s2)cc1	-0.21	-9	0.99	1	-2.4	/	/	/
CCN1CCN(Cc2ccc(NC(=O)Nc3ccccc3OC)cc2)CC1	-0.081	-28	-2.4	0	-1.3	/	/	/
COCCN(Cc1cc2cccc(C)c2n2nnnc12)C(=O)C(F)(F)F	0.58	-2	1.5	0	0.15	/	/	/
O=S(NCc1ccco1)C12CC3CC(CC(C3)C1)C2 (centres undefined)	-0.2	/	-0.54	/	0.024	/	/	/
COc1ccc(-c2noc(COc3ccccc3OC)n2)cc1OC	0.12	35	11*	-2	-0.25	17132*	1668	6484*
CC(=O)Nc1c(C(=O)C2CC2)oc2ccccc12	0.89	0	8.3*	-1	0.25	13456*	1564	3536*
CCOC(=O)c1[nH]c(C)c(C(=O)c2cc(F)ccc2F)c1C	0.19	-8	5.7*	-1	-0.36	8492*	1728	5416*
Cc1ccc(OCc2nnc(SCC(=O)c3ccccc3)n2Cc2ccco2)cc1	-0.43	10	0.33	-1	0.037	/	/	/
C=CCNc1nc(Nc2ccc(OC)cc2OC)nc(OCC)n1	0.37	10	3.8*	-1	0.0071	10064*	1524	2932*
O=c1cc(-c2ccccc2)nc2n1Cc1ccccc1-2	0.94	10	13*	-1	-0.25	11948*	/	3204*
CC(=O)c1ccc(N2CCCCCC2)c(F)c1	0.65	-20	2.7*	-2	-0.59	5360	1576	2716
c1ccc(-c2nc3ccccc3c3nncn23)cc1	-0.22	0	7.2*	1	0.71	7952*	1508	3284
COc1ccc(C(=O)CSc2ncn[nH]2)cc1OC	-0.34	-5	18*	-1	0.38	17148*	1644	3200*
